aDG glyco act: alpha-DG glycosylation activation. actives 0.22% (n = 360,000). Pro5-aDG cells, alpha-DG glycosylation AlphaScreen (IIH6); 0% Pro5, 100% B10-LARGE cell signal. activation, % at 10 µM. AID 624168;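 active = activation of at least 8% versus controls, or a plate z-score of at least 8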;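 also: Pro5 are CHO cells carrying HIG-tagged alpha-DG that lacks glycosylation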
697 NFkB inh: inhibitors of the PMA/ionomycin-induced NF-kB reporter in 697 B cells. 697 B-cell NF-kB luciferase reporter, 16 h. inhibition, % at 4 µM. AID 435022. actives 0.33% (n = 330,000); in the data active = inhibition above about 35%
Jurkat NFkB inh: inhibitors of the PMA/ionomycin-induced NF-kB reporter in Jurkat cells; inhibition, % at 4 µM; PMA/ionomycin-induced NF-kB luciferase reporter, luminescence; AID 435003; actives 0.53% (n = 330,000); in the data active = inhibition above about 50%
NR2E3 ag-1: agonists of human NR2E3 nuclear receptor. AID 602229. inhibition of corepressor binding, % at 3.98 µM. actives 0.35% (n = 360,000). CHO-S Gal4-NCOR/VP16-NR2E3 two-hybrid, luciferase;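 active = inhibition above the mean of all tested compounds plus 3 SD, cut at about 70% in these data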;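 also: 0% = DMSO with NR2E3 transfected cells and 100% = cells lacking NR2E3 construct; higher means lower luciferase signal from less NR2E3 corepressor binding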
Target sequence (Q9Y5X4 whole entry, looked up, the tested form may be a part): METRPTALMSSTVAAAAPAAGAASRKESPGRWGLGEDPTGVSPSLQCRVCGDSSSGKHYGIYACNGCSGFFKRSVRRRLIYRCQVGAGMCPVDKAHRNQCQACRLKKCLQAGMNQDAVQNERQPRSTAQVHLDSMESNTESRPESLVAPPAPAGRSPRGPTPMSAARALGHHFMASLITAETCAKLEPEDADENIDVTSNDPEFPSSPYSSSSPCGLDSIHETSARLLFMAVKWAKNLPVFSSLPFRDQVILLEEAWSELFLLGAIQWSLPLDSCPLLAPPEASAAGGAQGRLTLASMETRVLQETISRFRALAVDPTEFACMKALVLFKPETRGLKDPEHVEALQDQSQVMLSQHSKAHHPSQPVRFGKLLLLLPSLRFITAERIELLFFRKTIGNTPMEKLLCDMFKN
MPTP block: permeability transition pore inhibition | inhibition, % at 10 µM | actives 1.4% (n = 360,000) | isolated mouse mitochondria, Ca2+ swelling absorbance, 30 min;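 active = inhibition of 50% or more, scaled per plate between neutral and stimulator controls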;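 also: 0% = DMSO wells given calcium and 100% = 1 mM EGTA wells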
NR2E3 ag-2: agonists of human nuclear receptor NR2E3. Q9Y5X4. GST-NR2E3/biotin-RetCOR TR-FRET, 1536-well. inhibition of corepressor binding, % at 4.78 µM. actives 0.12% (n = 320,000);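 active = percent inhibition above the cutoff of mean plus 3 SD of all tested compounds, set per screening campaign, cut at about 20% in these data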;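 also: 0% = DMSO wells and 100% = biotin wells as full block of FRET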
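Material: NR2E3–RetCOR corepressor complex | Quantity: 1.35 nM GST-tagged NR2E3 final | Schedule: 5 h at 4 °C | Replication: Singlicate compound wells | Reagent: RetCOR corepressor, biotinylated, 7 nM | Controls: Biotin wells as high control, 0.6% DMSO wells as low control | Signal: TR-FRET, Eu(K)-anti-GST donor, streptavidin-D2 acceptor, ex 340, em 617/671 nm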
Jurkat NFkB conf: inhibitors of the PMA/ionomycin-induced NF-kB reporter in Jurkat cells, retest | Jurkat NF-kB luciferase, 16 h | inhibition, % at 4 µM | shares compounds with Jurkat NFkB inh | actives 27% (n = 2,700);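 active = inhibition reaching about 45% at 4 µM in either replicate, limit read from the data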;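 also: plate controls were PMA/ionomycin stimulated DMSO wells for no effect and unstimulated DMSO wells for full effect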
Active calls of the source: *; x = not tested or not shown. Hits are enriched below; roughly 2.4% of the tested compounds scored in any of these assays.

SMILES	aDG glyco act	697 NFkB inh	Jurkat NFkB inh	NR2E3 ag-1	MPTP block	NR2E3 ag-2	Jurkat NFkB conf
C(=C\c1ccccc1)/CN1CCN(C(c2cc3ccccc3o2)c2nnnn2C2CCCCC2)CC1 (stereo not given)	0	x	x	-2	4	x	x
CC1=CC(C)(C)Nc2ccc(C)cc21	0	-28	-12	-6	1	1	x
O=C(NCc1ccccc1)C1=C[C@@H](C2CC2)C[C@@H](OCc2ccc(CO)cc2)O1	0	11	16	2	2	7	x
COc1ccc(NC(=O)CN(C)C(=O)CSc2ccc(Br)cc2)cc1	0	5	0	-2	-2	0	x
C/C(=N\NC(=O)c1cc(C)nc2ccccc12)c1ccccn1	0	-77	95*	-55	0	1	45*
CSc1nc(-c2ccccc2)nc(NC(=O)C(C)C)c1C(C)=O	0	20	3	-4	0	0	x
O=C(NC(=S)Nc1ccc(F)c(Cl)c1)C1CC1	1	-23	12	-10	0	2	x
CC(=Nc1cccc(O)c1)c1sc2ccccc2c1O	0	-185	-121	-91	0	-2	x
O=C(CN(C(=O)c1csnn1)c1ccccc1F)NCc1ccccc1	0	8	-13	-7	0	0	x
COc1ccc(C2NN=C(c3ccc(C)cc3)S2)cc1OC (stereo not given)	0	-120	-137	-101	0	6	x
Fc1ccccc1-c1nc(NCc2ccco2)c2ccccc2n1	0	28	9	-5	5	-1	x
CC1=Nc2ccccc2/C1=C\c1sc(Nc2ccc(C)cc2)nc1O	0	-22	53*	-4	4	3	61*
CCn1c(SCc2c(Cl)cccc2Cl)nc2nc3c(cc2c1=O)CCCC3	0	-1	55*	-20	0	-1	18
CCOc1ccc(-c2[nH]ncc2-c2ccc(OC)c(OC)c2)c(O)c1	0	-57	63*	-41	-2	-4	57*
COc1ccccc1/C=C(/CC(=O)NCc1ccc2c(c1)OCO2)c1nc2ccccc2s1	0	1	4	-41	2	0	x
COc1ccccc1C1c2ccc3ccccc3c2Oc2ncn(CCN(C)C)c(=N)c21 (stereo not given)	0	7	78*	-15	-2	-2	13
CC(=O)Oc1ccc2c(c1)C(=O)CCCCCC(=O)O2	0	x	x	12	-1	x	x
Cc1cc(C)cc(NC2=NC3(CCCCC3)N=C(N)N2)c1	0	-2	66*	-5	1	2	12
COc1ccc(C(=O)NNC(=O)c2ccccn2)cc1	0	-61	52*	-120	0	1	63*
Cc1cc(NC(=S)NC(=O)c2ccccc2)ccc1-c1cc2ccccc2oc1=O	0	-24	59*	-13	9	0	4
S=C(c1ccc(-c2ccc(Br)cc2)o1)N1CCCCC1	0	-181	-175	-80	-2	-1	-115
COc1cc(/C=N/NS(=O)(=O)c2ccc(C)cc2)ccc1OCc1ccc(C(=O)O)cc1	0	-9	63*	-213	2	1	28
Clc1ccc2c(c1)C(C1=NCCN1)c1ccccc1CS2 (stereo not given)	0	5	63*	-47	0	0	43*
CCOc1ccc(/C=C/C(O)=C2/C(=O)NC3(C)CC2c2ccccc2O3)cc1OC (stereo not given)	0	-8	64*	-15	1	-2	-15
CC(C)(C)[C@@H]1C=C(C(=O)Nc2ccccc2)O[C@H](OCc2ccc(CO)cc2)C1	0	-5	-19	2	0	2	x
SMILES	aDG glyco act	697 NFkB inh	Jurkat NFkB inh	NR2E3 ag-1	MPTP block	NR2E3 ag-2	Jurkat NFkB conf
CCc1ccc(CCC(=O)Nc2ncc(Cc3ccccc3Cl)s2)o1	0	-58	66*	10	0	2	2
Cn1cncc1C#Cc1ccc2cc(CCO)oc(=O)c2c1	0	10	0	-18	0	1	x
CC(C)N(C(=O)COC(=O)c1cccc(N(C)C)c1)c1ccccc1	0	10	5	-16	0	1	x
C(=N\Nc1nc(-c2ccccn2)nc2ccccc12)/c1ccccc1	x	-30	101*	x	x	2	15
Cc1cc(C(=O)Nc2sc3c(c2C#N)CCCCC3)cs1	0	-179	-186	-140	-3	-1	-105
C=CCn1c(Oc2cc(C)ccc2C)nc2c1c(=O)n(C)c(=O)n2C	0	-11	54*	-28	0	-1	16
COc1cc(C(=O)NC(=S)Nc2ccccc2[N+](=O)[O-])cc(OC)c1OC	0	8	7	-7	1	1	x
COc1ccccc1/C=N/N1C(=O)C(CC(=O)Nc2ccc([N+](=O)[O-])cc2OC)SC1=Nc1cccc(C)c1C (stereo not given)	x	-101	69*	x	x	-1	22
CC(=O)NNC(=O)CCn1c2c(c3ccccc31)CCCC2	0	6	-14	-9	2	-2	x
NC(N)=NN=C1CCCCCCCCCCC1	1	-44	69*	-11	4	1	24
O=C(OCC1CCNCC1)c1ccc(F)cc1	0	x	x	-2	0	x	x
CCOc1ccc(Br)cc1C1=CC(=O)C[C@H](c2ccc(OC)cc2)C1	0	-53	65*	-5	0	3	47
S=C(NCCCN1CCOCC1)N1CCN(c2nc(-c3ccc(Cl)cc3)cs2)CC1	3	21	51*	9	2	5	20
COc1ccc(OC)c(COC(=O)c2cc([N+](=O)[O-])ccc2N2CCOCC2)c1	0	-38	52*	-23	1	0	30
COc1nc(Nc2nc3ccccc3c(=O)[nH]2)nc2ccc(C)cc12	0	30	81*	11	2	1	-5
Cc1nc(C(=O)Nc2ccccc2)sc1C1(C)CC(c2cccnc2)=NO1 (stereo not given)	0	-29	-60	-62	-1	3	x
CC(=O)c1c(C)[nH]c(C(=O)N2CCN(C(=O)c3ccco3)CC2)c1C	0	18	12	-19	0	-2	x
C[C@H](/C=C/[C@@]1(O)[C@H](C)C[C@H](O)CC1(C)C)O[C@@H]1O[C@H](CO)[C@@H](O)[C@H](O)[C@H]1O	0	13	0	-8	-1	-1	x
COc1cc(/C=N/NC(=O)CCN2CCN(C)CC2)cc2c1OCO2	0	5	11	-14	1	3	x
N#Cc1cccc(S(=O)(=O)N2CCN(c3ccnc4cc(Cl)ccc34)CC2)c1	1	26	34	1	0	3	x
